The list is not random: actives were taken first. Their share in the collection is about 3.5%.
MEKK3 PB1 HTS = raises or lowers MEK5 binding to the human MEKK3 PB1 domain. Q99759. bead-based flow cytometry, Alexa488-MEK5 binding to MEKK3; actives lie on both sides; 0 = blocked by unlabeled MEK5, 100 = vehicle. binding response (% of control), % at 10 µM. 1.4% of 290,000 active;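 active = binding response more than 3 SD above or below the average of its plate-row segment, actives on both sides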;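 also: Alexa488 bead fluorescence after subtracting the streptavidin-only scavenger bead signal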
Target sequence (Q99759 whole entry, looked up, the tested form may be a part): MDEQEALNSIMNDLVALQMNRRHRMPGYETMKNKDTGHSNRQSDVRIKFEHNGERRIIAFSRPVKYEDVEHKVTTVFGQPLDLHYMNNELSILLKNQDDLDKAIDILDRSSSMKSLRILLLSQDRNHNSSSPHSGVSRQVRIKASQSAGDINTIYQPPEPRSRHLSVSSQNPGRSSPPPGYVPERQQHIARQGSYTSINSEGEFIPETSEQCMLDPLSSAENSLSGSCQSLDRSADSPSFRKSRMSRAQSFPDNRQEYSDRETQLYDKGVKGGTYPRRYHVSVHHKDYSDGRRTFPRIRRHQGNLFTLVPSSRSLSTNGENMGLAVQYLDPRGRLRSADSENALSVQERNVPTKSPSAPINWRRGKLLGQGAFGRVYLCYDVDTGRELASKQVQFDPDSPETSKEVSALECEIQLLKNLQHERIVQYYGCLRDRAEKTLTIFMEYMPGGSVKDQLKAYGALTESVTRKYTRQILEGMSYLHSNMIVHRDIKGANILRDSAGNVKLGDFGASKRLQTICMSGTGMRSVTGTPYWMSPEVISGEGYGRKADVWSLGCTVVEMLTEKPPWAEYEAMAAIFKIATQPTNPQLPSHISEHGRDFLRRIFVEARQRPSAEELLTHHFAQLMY
WT yeast gro inh = growth inhibition of WT yeast, mitochondrial fusion screen. 2.1% of 190,000 active. inhibition, % at 10 µM. mitochondrial fusion phenotypic screen, WT strain; in the data active = inhibition above about 58%; tested in S. cerevisiae
ABCB1 inh = human ABCB1 inhibition, ABCG2 as counter-screen; inhibition, % at 6.6 µM; P08183; AID 1326; 0.067% of 190,000 active; CCRF-Adr cells, JC-1 efflux, flow cytometry; in the data active = inhibition above about 40%;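 also: 0% = vehicle and 100% = reference inhibitor; higher value means more JC-1 retained so stronger ABCB1 efflux block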
ABCG2 block = human ABCG2 inhibition, ABCB1 as counter-screen; inhibition, % at 6.6 µM; AID 1325; IgMXP3 cells, JC-1 efflux, flow cytometry; 0.1% of 190,000 active;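 active = inhibition above 80%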;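 also: 0% = DMSO and 100% = nicardipine control wells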
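Measure – % inhibition of efflux relative to nicardipine and DMSO · Test system – ABCG2 IgMXP3 and barcoded ABCB1 CCRF-Adr cell mix · Control set – nicardipine as high control, DMSO as low control · Compound – one concentration, 6.6 µM final · Signal – flow cytometry of retained JC-1 fluorescence · Timing – 10 min exposure at 25 °C with rotation, no wash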
MEKK2wt PB1 HTS = raises or lowers MEK5 binding to wildtype human MEKK2 PB1 domain | Q9Y2U5 | bead flow cytometry, Alexa488-MEK5 binding to MEKK2 WT; actives lie on both sides | binding response (% of control), % at 10 µM | 1.1% of 290,000 active | AID 1531; in the data active = binding response below about 67% or above about 130%
MEKK2mut PB1 HTS = signal of MEK5 binding to mutant human MEKK2 PB1 domain; bead flow cytometry, Alexa488-MEK5 binding to MEKK2 mutant; percent response, % at 10 µM; 0.35% of 290,000 active; AID 1530; in the data active = percent response above about 24%, passing the limit was not always enough
MEKK2wt confirm = raises or lowers MEK5 binding to wildtype human MEKK2, retest; shares compounds with MEKK3 PB1 HTS; bead flow cytometry, Alexa488-MEK5 binding to MEKK2 WT; actives lie on both sides; binding response (% of control), % at 10 µM; 2.4% of 5,900 active; in the data active = binding response below about 16% or above about 210%; inactive = in between
MEKK2mut-MEK5 = signal of MEK5 binding to mutant human MEKK2, retest | shares compounds with MEKK3 PB1 HTS | bead flow cytometry, Alexa488-MEK5 binding to MEKK2 mutant | percent response, % at 10 µM | 2% of 5,900 active; in the data active = percent response mostly above about 71%, no sharp cut-off; inactive = mostly below about 38%;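 also: higher means compound restores mutant binding toward wildtype level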
MEKK3-MEK5 inh = confirmation of inhibitors of MEK5 binding to human MEKK3; shares compounds with MEKK3 PB1 HTS; bead flow cytometry, Alexa488-MEK5 binding to MEKK3; stronger effect = lower value; binding response (% of control), % at 10 µM; 1.8% of 5,900 active;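 active = binding response below 72% of control, or above a set upper limit, though filed actives all read lower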;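 also: 100% = DMSO only wells and 0% = binding blocked by excess unlabeled MEK5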
Starred values were filed as active, the others as inactive; [ ] = another dose, or the depositor's remark.

For CC(C)(C)NC(=O)COC(=O)c1ccc2c(c1)C(=O)N(Cc1ccco1)C2=O the results were MEKK3 PB1 HTS 102, MEKK2wt PB1 HTS 103 and MEKK2mut PB1 HTS 1.
For N#CCCn1cc(CNCc2ccccc2)c(-c2cccc([N+](=O)[O-])c2)n1 the results were MEKK3 PB1 HTS 105, WT yeast gro inh -2, ABCB1 inh 1, ABCG2 block 3, MEKK2wt PB1 HTS 160*, MEKK2mut PB1 HTS 23, MEKK2wt confirm 144, MEKK2mut-MEK5 21 and MEKK3-MEK5 inh 99.
CSc1nc(C)c(Oc2ccccc2)c(=O)n1C was read as MEKK3 PB1 HTS -1.0*[inhibitor], WT yeast gro inh -7, ABCB1 inh 0, ABCG2 block -1, MEKK2wt PB1 HTS -1.0*[inhibitor], MEKK2mut PB1 HTS -21, MEKK2wt confirm 99, MEKK2mut-MEK5 3 and MEKK3-MEK5 inh 102.
For COc1ccc2c(c1)c(/C=N/Nc1nc3ccccc3[nH]1)c(C)n2C the results were MEKK3 PB1 HTS 103, MEKK2wt PB1 HTS 164*, MEKK2mut PB1 HTS 51*, MEKK2wt confirm 165, MEKK2mut-MEK5 41 and MEKK3-MEK5 inh 107.
COc1ccc(-c2nnc3ccc(SCC(=O)Nc4nccs4)nn23)cc1OC was read as MEKK3 PB1 HTS 128*, WT yeast gro inh -2, ABCB1 inh 0, ABCG2 block 1, MEKK2wt PB1 HTS 108, MEKK2mut PB1 HTS 1, MEKK2wt confirm 101, MEKK2mut-MEK5 5 and MEKK3-MEK5 inh 102.
Screening COc1ccc(-c2cc(C(F)(F)F)n3ncc(C(=O)Nc4c(C)n(C)n(-c5ccccc5)c4=O)c3n2)cc1 returned MEKK3 PB1 HTS 101, WT yeast gro inh -12, ABCB1 inh 1, ABCG2 block 0, MEKK2wt PB1 HTS 97 and MEKK2mut PB1 HTS -4.
For COc1ccc(OC)c(C2C=C(c3ccc(C)c(C)c3)Nc3nnnn32)c1 (stereo not drawn) the results were MEKK3 PB1 HTS 1.0*[inhibitor], WT yeast gro inh 6, ABCB1 inh 0, ABCG2 block 5, MEKK2wt PB1 HTS 0.0*[inhibitor], MEKK2mut PB1 HTS -47, MEKK2wt confirm 96, MEKK2mut-MEK5 1 and MEKK3-MEK5 inh 104.
`CNC(=S)N(CCc1c(C)[nH]c2ccccc12)Cc1cccnc1` gave MEKK3 PB1 HTS 98, MEKK2wt PB1 HTS 99 and MEKK2mut PB1 HTS 6.
Cc1ccc(-n2nnc3c(=O)n(Cc4ccccn4)cnc32)cc1C was read as MEKK3 PB1 HTS 109, WT yeast gro inh 6, ABCB1 inh 0, ABCG2 block 0, MEKK2wt PB1 HTS 97, MEKK2mut PB1 HTS 175*, MEKK2wt confirm 96, MEKK2mut-MEK5 2 and MEKK3-MEK5 inh 102.
For N#CC1=C(N)Oc2cc(O)ccc2C1c1cccnc1 (stereo not drawn) the results were MEKK3 PB1 HTS 132*, WT yeast gro inh -10, ABCB1 inh 0, ABCG2 block 0, MEKK2wt PB1 HTS 120, MEKK2mut PB1 HTS 1, MEKK2wt confirm 108, MEKK2mut-MEK5 -5 and MEKK3-MEK5 inh 102.
`c1ccc(OCCOc2cccc3cccnc23)cc1` gave MEKK3 PB1 HTS 152*, WT yeast gro inh 7, ABCB1 inh 0, ABCG2 block 17, MEKK2wt PB1 HTS 109, MEKK2mut PB1 HTS 1, MEKK2wt confirm 94, MEKK2mut-MEK5 0 and MEKK3-MEK5 inh 94.
Screening O=[N+]([O-])c1cccc(-n2nnnc2CN2CCCCCC2)c1 returned MEKK3 PB1 HTS 122*, WT yeast gro inh 0, ABCB1 inh 0, ABCG2 block 7, MEKK2wt PB1 HTS 124, MEKK2mut PB1 HTS 5, MEKK2wt confirm 105, MEKK2mut-MEK5 -4 and MEKK3-MEK5 inh 101.
Screening CCn1c(C)c(C)c2cc(C(=O)NCCN3CCOCC3)ccc21 returned MEKK3 PB1 HTS 95, MEKK2wt PB1 HTS 98 and MEKK2mut PB1 HTS 1.
For O=C(/C=C/Nc1ccc(Oc2ccccc2Cl)cc1)c1ccco1 the results were MEKK3 PB1 HTS 105, WT yeast gro inh 27, ABCB1 inh 0, ABCG2 block 0, MEKK2wt PB1 HTS 99 and MEKK2mut PB1 HTS 0.
Screening O=C(Nc1ccc(C2=NCCN2)cc1)c1ccc(C(=O)Nc2ccc(C3=NCCN3)cc2)c([N+](=O)[O-])c1 returned MEKK3 PB1 HTS 63*[inhibitor], MEKK2wt PB1 HTS 151*, MEKK2mut PB1 HTS 32, MEKK2wt confirm 104, MEKK2mut-MEK5 6 and MEKK3-MEK5 inh 46*.
Screening COc1ccc(OC)c(NC(=S)N2CCN(Cc3ccccc3)CC2)c1 returned MEKK3 PB1 HTS 102, WT yeast gro inh 16, ABCB1 inh 0, ABCG2 block 0, MEKK2wt PB1 HTS 103 and MEKK2mut PB1 HTS 2.
For Cc1cccc(C(=O)O/N=C(\N)c2ccc(Br)cc2)c1 the results were MEKK3 PB1 HTS 102, WT yeast gro inh 11, ABCB1 inh 1, ABCG2 block 3, MEKK2wt PB1 HTS 101 and MEKK2mut PB1 HTS 6.
For COc1ccc(CCNC(=O)CN(c2ccc(OC)c(OC)c2)S(C)(=O)=O)cc1OC the results were MEKK3 PB1 HTS 122*, WT yeast gro inh -3, ABCB1 inh 0, ABCG2 block 1, MEKK2wt PB1 HTS 119, MEKK2mut PB1 HTS 5, MEKK2wt confirm 100, MEKK2mut-MEK5 2 and MEKK3-MEK5 inh 101.
For Cc1ccc(NC(=O)c2ccc(-n3cccn3)c([N+](=O)[O-])c2)cc1 the results were MEKK3 PB1 HTS 99, WT yeast gro inh 15, ABCB1 inh 0, ABCG2 block 5, MEKK2wt PB1 HTS 96 and MEKK2mut PB1 HTS -3.
`Cc1sc2ncnc(OCC(=O)N3CC(=O)Nc4ccccc43)c2c1C` gave MEKK3 PB1 HTS 42*[inhibitor], WT yeast gro inh 3, ABCB1 inh 13, ABCG2 block 5, MEKK2wt PB1 HTS 46*[inhibitor], MEKK2mut PB1 HTS -18, MEKK2wt confirm 100, MEKK2mut-MEK5 6 and MEKK3-MEK5 inh 104.
For Cc1c(Cl)ccc2sc(NC(=O)CN3C(=O)c4ccccc4C3=O)nc12 the results were MEKK3 PB1 HTS 64*[inhibitor], WT yeast gro inh -13, ABCB1 inh 0, ABCG2 block -1, MEKK2wt PB1 HTS 76, MEKK2mut PB1 HTS -9, MEKK2wt confirm 98, MEKK2mut-MEK5 6 and MEKK3-MEK5 inh 98.

Screening results: PubChem BioAssay, several laboratories
